This is an account of results in ChEMBL document CHEMBL4052636, “Design, synthesis and biological evaluation of some novel sulfonamide derivatives as apoptosis inducers” (Eur J Med Chem, 2017).

Test [1] deals with Caco-2. The experiment in a line: Cytotoxicity against human Caco2 cells assessed as surviving fraction at 25 uM after 24 hrs by MTT assay relative to control. The test is classed as functional. The procedure, abridged:
(§1)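 Caco-2 cells were kept as monolayers in RPMI-1640 with 10% FBS, 100 U/mL penicillin and streptomycin, at 37 C in humidified 5% CO2. Cells were treated for 24 h at concentrations spanning […], and viability was read by the colorimetric MTT (Mosmann) method. Percent relative viability and IC50 were fitted in Prism.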

The test system of test [2] is Caco-2. The experiment in a line: Cytotoxicity against human Caco2 cells assessed as surviving fraction at 10 uM after 24 hrs by MTT assay relative to control. The format is functional. An outline of the steps: as §1
Test [3] deals with Caco-2. The experiment in a line: Cytotoxicity against human Caco2 cells assessed as surviving fraction at 100 uM after 24 hrs by MTT assay relative to control. The test is classed as functional. The procedure, abridged:
as §1

Test [4] concerns Caco-2. Put plainly: Cytotoxicity against human Caco2 cells assessed as cell viability after 24 hrs by MTT assay. The test is classed as functional, cell-based. Conditions: Caco-2, 24 h. The procedure, abridged: as §1
Test [5] relates to Caco-2. The experiment in a line: Cytotoxicity against human Caco2 cells assessed as surviving fraction at 50 uM after 24 hrs by MTT assay relative to control. The format is functional. An outline of the steps: as §1
For test [6], the system named is Caco-2. Put plainly: Cytotoxicity against human Caco2 cells assessed as surviving fraction at 1 uM after 24 hrs by MTT assay relative to control. The format is functional. The procedure, abridged: as §1
Test [7] deals with Caco-2. Put plainly: Induction of apoptosis in human Caco2 cells assessed as Fas-ligand concentration at 0.3 uM after 24 hrs by FASL-based ELISA (reference value: 20.5 pg/ml). The test is classed as functional.
The test system of test [8] is Caco-2. The experiment in a line: Induction of apoptosis in human Caco2 cells assessed as Fas-ligand concentration at 0.15 uM after 24 hrs by FASL-based ELISA (reference value: 20.5 pg/ml). The format is functional.
Test [9] has as its system Caco-2. The experiment in a line: Induction of apoptosis in human Caco2 cells assessed as caspase-3 concentration at 0.6 uM after 24 hrs by colorimetric analysis (reference value: 0.193 nmol/ml). The format is functional.
For test [10], the system named is Caco-2. Put plainly: Induction of apoptosis in human Caco2 cells assessed as caspase-3 concentration at 0.15 uM after 24 hrs by colorimetric analysis (reference value: 0.193 nmol/ml). The format is functional.
Test [11] relates to Caco-2. The experiment in a line: Induction of apoptosis in human Caco2 cells assessed as Fas-ligand concentration at 0.6 uM after 24 hrs by FASL-based ELISA (reference value: 20.5 pg/ml). The test is classed as functional.
For test [12], the system named is Caco-2. The experiment in a line: Induction of apoptosis in human Caco2 cells assessed as caspase-3 concentration at 0.3 uM after 24 hrs by colorimetric analysis (reference value: 0.193 nmol/ml). The test is classed as functional.
Test [13] deals with Caco-2. Put plainly: Induction of apoptosis in human Caco2 cells assessed as caspase-3 concentration at 62.3 uM after 24 hrs by colorimetric analysis (reference value: 0.193 nmol/ml). The test is classed as functional.
The test system of test [14] is Caco-2. The experiment in a line: Induction of apoptosis in human Caco2 cells assessed as Fas-ligand concentration at 100 uM after 24 hrs by FASL-based ELISA (reference value: 20.5 pg/ml). The test is classed as functional.
Test [15] concerns Caco-2. The experiment in a line: Induction of apoptosis in human Caco2 cells assessed as Fas-ligand concentration at 63.5 uM after 24 hrs by FASL-based ELISA (reference value: 20.5 pg/ml). The format is functional.
Test [16] has as its system Caco-2. The experiment in a line: Induction of apoptosis in human Caco2 cells assessed as caspase-3 concentration at 100 uM after 24 hrs by colorimetric analysis (reference value: 0.193 nmol/ml). The test is classed as functional.
Test [17] relates to Caco-2. Put plainly: Induction of apoptosis in human Caco2 cells assessed as caspase-3 concentration at 31 uM after 24 hrs by colorimetric analysis (reference value: 0.193 nmol/ml). The format is functional.
The test system of test [18] is Caco-2. The experiment in a line: Induction of apoptosis in human Caco2 cells assessed as Fas-ligand concentration at 31.5 uM after 24 hrs by FASL-based ELISA (reference value: 20.5 pg/ml). The test is classed as functional.
The test system of test [19] is Caco-2. Put plainly: Induction of apoptosis in human Caco2 cells assessed as Fas-ligand concentration at 31 uM after 24 hrs by FASL-based ELISA (reference value: 20.5 pg/ml). The format is functional. The procedure, abridged: (§2)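 Caco-2 cells were grown in RPMI-1640 with 10% FBS, penicillin and streptomycin at 37 C under 5% CO2. Cells were exposed to the test agent for 24 h. Fas-ligand in the cells was then measured with a colorimetric human FASL ELISA kit and reported as pg/mL against an untreated control.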

For test [20], the system named is Caco-2. Put plainly: Induction of apoptosis in human Caco2 cells assessed as caspase-3 concentration at 15 uM after 24 hrs by colorimetric analysis (reference value: 0.193 nmol/ml). The test is classed as functional.
Test [21] concerns Caco-2. Put plainly: Induction of apoptosis in human Caco2 cells assessed as caspase-3 concentration at 62 uM after 24 hrs by colorimetric analysis (reference value: 0.193 nmol/ml). The format is functional.
For test [22], the system named is Caco-2. Put plainly: Induction of apoptosis in human Caco2 cells assessed as Fas-ligand concentration at 15 uM after 24 hrs by FASL-based ELISA (reference value: 20.5 pg/ml). The format is functional. An outline of the steps:
as §2

Test [23] concerns Caco-2. The experiment in a line: Induction of apoptosis in human Caco2 cells assessed as Fas-ligand concentration at 62 uM after 24 hrs by FASL-based ELISA (reference value: 20.5 pg/ml). The test is classed as functional. The procedure, abridged:
as §2

Regarding `COc1ccc(-c2onc3nc(Nc4ccc(S(N)(=O)=O)cc4)sc23)cc1`, the Ratio in test [1] came to 0.317; in test [2], 0.401; in [3], 0.228; in test [5], 0.229; in test [6] it was 0.412. Also, the IC50 in [4] is 559 nM.
Regarding `NS(=O)(=O)c1ccc(NC2=NC(=O)/C(=C/c3ccccc3)S2)cc1`, the Ratio is recorded as 0.133 in [1]; 0.182 in test [2]; 0.068 in [3]; 0.422 in test [5]; 0.348 in test [6]. Also, the Activity in test [7] is 775.2 pg/mL; in test [8], 445.2 pg/mL; in [9], 0.37 nmol/mL; in [10], 0.43 nmol/mL; in test [11] it was 706.12 pg/mL; in [12] it was 0.38 nmol/mL. For the same compound, the IC50 in [4] is 334 nM.
In the case of `NS(=O)(=O)c1ccc(Nc2nc3nc(=O)[nH]c(-c4ccc(Cl)cc4)c3s2)cc1`, the Ratio in test [1] was 0.112; in test [2] it was 0.603; in test [3] it was 0.073; in test [5], 0.156; in test [6], 0.519. For the same compound, the IC50 in test [4] turned out to be 12700 nM.
On to `COc1ccc(-c2[nH]c(=S)nc3nc(Nc4ccc(S(N)(=O)=O)cc4)sc23)cc1`, for which the Ratio in test [1] is reported as 0.299; in [2], 0.344; in test [3], 0.169; in test [5], 0.186; in test [6] it was 0.444. In addition, the IC50 in test [4] was 667 nM.
As for `NS(=O)(=O)c1ccc(NC2=NC(=O)/C(=C/c3ccc(Cl)cc3)S2)cc1`, the Ratio in [1] was determined as 0.113; in test [2], 0.314; in test [3] it was 0.153; in test [5], 0.086; in test [6], 0.285. For the same compound, the IC50 in test [4] was 667 nM.
`NS(=O)(=O)c1ccc(Nc2nc3noc(-c4ccccc4)c3s2)cc1`: the Ratio in test [1] was found to be 0.304; in [2] it was 0.335; in [3], 0.456; in test [5], 0.295; in test [6], 0.442. Also, the IC50 in test [4] is 669 nM.
Regarding `COc1ccc(-c2[nH]c(=O)nc3nc(Nc4ccc(S(N)(=O)=O)cc4)sc23)cc1`, the Ratio in test [1] came out at 0.473; in test [2], 0.362; in test [3], 0.167; in test [5], 0.257; in test [6], 0.477. Besides, the half-maximal inhibitory concentration (IC50) in test [4] was determined as 667 nM.
On to `COc1ccc(/C=C2\SC(Nc3ccc(S(N)(=O)=O)cc3)=NC2=O)cc1`, for which the Ratio in test [1] came out at 0.466; in test [2], 0.179; in test [3], 0.485; in [5], 0.416; in test [6], 0.281. In addition, the IC50 in test [4] amounted to 1330 nM.
Turning to `NS(=O)(=O)c1ccc(Nc2nc3noc(-c4ccc(Cl)cc4)c3s2)cc1`, the Ratio in test [1] is 0.219; in test [2] it was 0.248; in test [3], 0.197; in test [5], 0.202; in test [6] it was 0.319. Moreover, the Activity was determined as 147.5 pg/mL in test [7]; 111.3 pg/mL in [8]; 0.407 nmol/mL in test [9]; 0.366 nmol/mL in test [10]; 312.2 pg/mL in test [11]; 0.409 nmol/mL in test [12]. Also, in test [4], the IC50 was 333 nM.
For the compound `NS(=O)(=O)c1ccc(Nc2nc3nc(=S)[nH]c(-c4ccccc4)c3s2)cc1`, the Ratio in [1] is given as 0.234; in test [2], 0.223; in [3] it was 0.135; in test [5], 0.223; in [6], 0.304. The Activity was 165.7 pg/mL in test [7]; 115.5 pg/mL in test [8]; 0.364 nmol/mL in test [9]; 0.35 nmol/mL in [10]; 307.5 pg/mL in test [11]; 0.34 nmol/mL in [12]. In addition, the IC50 in [4] turned out to be 333 nM.
As to `NS(=O)(=O)c1ccc(Nc2nc3nc(=S)[nH]c(-c4ccc(Cl)cc4)c3s2)cc1`, the Ratio in test [1] is 0.338; in test [2], 0.456; in [3] it was 0.276; in test [5] it was 0.339; in [6], 0.433. In addition, the Activity amounted to 309.4 pg/mL in [7]; 312.4 pg/mL in test [8]; 0.37 nmol/mL in test [9]; 0.404 nmol/mL in test [10]; 641.8 pg/mL in [11]; 0.366 nmol/mL in test [12]. Moreover, in test [4], the IC50 was 333 nM.
As for `NS(=O)(=O)c1ccc(Nc2nc3nc(=O)[nH]c(-c4ccccc4)c3s2)cc1`, the Ratio in [1] was 0.285; in [2], 0.237; in test [3], 0.227; in [5], 0.229; in test [6] it was 0.371. Moreover, the IC50 in test [4] was determined as 334 nM.
Consider `COc1cccc2c1C(=O)c1c(O)c3c(c(O)c1C2=O)C[C@@](O)(C(=O)CO)C[C@@H]3O[C@H]1C[C@H](N)[C@H](O)[C@H](C)O1` [DOXORUBICIN], for which the Ratio is listed as 0.663 in test [1]; 0.597 in test [2]; 0.343 in [3]; 0.552 in test [5]; 0.814 in test [6]. Also, the Activity in test [13] came to 0.26 nmol/mL; in test [14], 95.8 pg/mL; in test [15] it was 56.41 pg/mL; in test [16], 0.272 nmol/mL; in test [17] it was 0.251 nmol/mL; in test [18], 41.65 pg/mL. The half-maximal inhibitory concentration (IC50) in test [4] worked out at 63300 nM.
Turning to `O=c1[nH]cc(F)c(=O)[nH]1` [FLUOROURACIL], the Ratio worked out at 0.325 in test [1]; 0.31 in test [2]; 0.254 in test [3]; 0.525 in [5]; 0.405 in test [6]. Besides, the Activity amounted to 140.1 pg/mL in test [19]; 0.92 nmol/mL in test [20]; 0.73 nmol/mL in [21]; 287.7 pg/mL in test [22]; 66.2 pg/mL in test [23]; 0.8 nmol/mL in test [17]. In addition, in test [4], the IC50 is 31000 nM.
